# Screening results: PubChem, The Scripps Research Institute Molecular Screening Center
# Hits are enriched below; roughly 1.4% of the tested compounds scored in any of these assays.
# DDE Tn7 FP inh: DD(E)-Tn7 binding inhibition, primary FP screen; FP displacement of FITC-Tn7 peptide from fibrin DD(E); 0% = median of compound wells per plate; inhibition, % at 8.3 µM; 370,000 tested, 0.13% active;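 active = inhibition above the mean of compounds falling within the control limits plus 3 SD of them, cut at about 14% in these data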;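 also: 0% = plate median of compound wells and 100% = 10 µM Aha-Tn7 peptide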
#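 Assay system: Human clot-derived fibrin DD(E) complex | Buffer or medium: Tris/NaCl/CaCl2 buffer, pH 7.8 | Repeats: One replicate per compound | Benchmarks: Aha-Tn7 high control | Measure: % inhibition scaled between sample-field median and high-control FP | Schedule: 10 min plus 3 h, room temperature | Signal: Fluorescence polarization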
# DNA FID counter: counter-screen for HCV NS3 helicase inhibitors: DNA intercalator displacement; DNA fluorescent intercalator displacement, fluorescence; inhibition, % at 7.9 µM; 290,000 tested, 0.17% active; AID 1845; in the data active = inhibition above about 37%;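 also: 0% = vehicle and 100% = reference compound; higher means more ethidium bromide displaced from hairpin DNA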
# PLCg1 inh: blocks human PLC-gamma1 enzyme activity | inhibition, % at 12.2 µM | 370,000 tested, 0.84% active | P19174 | purified PLC-gamma1, fluorogenic substrate, fluorescence
# PLCb3 inh: PLC-beta3 (human) inhibition, primary screen. Purified PLC-beta3, fluorogenic substrate, fluorescence. inhibition, % at 12.2 µM. 370,000 tested, 0.18% active. AID 720704; in the data active = inhibition above about 11%;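 also: 0% = median of compound wells on plate and 100% = full blocker control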
# Target sequence (Q01970 whole entry, looked up): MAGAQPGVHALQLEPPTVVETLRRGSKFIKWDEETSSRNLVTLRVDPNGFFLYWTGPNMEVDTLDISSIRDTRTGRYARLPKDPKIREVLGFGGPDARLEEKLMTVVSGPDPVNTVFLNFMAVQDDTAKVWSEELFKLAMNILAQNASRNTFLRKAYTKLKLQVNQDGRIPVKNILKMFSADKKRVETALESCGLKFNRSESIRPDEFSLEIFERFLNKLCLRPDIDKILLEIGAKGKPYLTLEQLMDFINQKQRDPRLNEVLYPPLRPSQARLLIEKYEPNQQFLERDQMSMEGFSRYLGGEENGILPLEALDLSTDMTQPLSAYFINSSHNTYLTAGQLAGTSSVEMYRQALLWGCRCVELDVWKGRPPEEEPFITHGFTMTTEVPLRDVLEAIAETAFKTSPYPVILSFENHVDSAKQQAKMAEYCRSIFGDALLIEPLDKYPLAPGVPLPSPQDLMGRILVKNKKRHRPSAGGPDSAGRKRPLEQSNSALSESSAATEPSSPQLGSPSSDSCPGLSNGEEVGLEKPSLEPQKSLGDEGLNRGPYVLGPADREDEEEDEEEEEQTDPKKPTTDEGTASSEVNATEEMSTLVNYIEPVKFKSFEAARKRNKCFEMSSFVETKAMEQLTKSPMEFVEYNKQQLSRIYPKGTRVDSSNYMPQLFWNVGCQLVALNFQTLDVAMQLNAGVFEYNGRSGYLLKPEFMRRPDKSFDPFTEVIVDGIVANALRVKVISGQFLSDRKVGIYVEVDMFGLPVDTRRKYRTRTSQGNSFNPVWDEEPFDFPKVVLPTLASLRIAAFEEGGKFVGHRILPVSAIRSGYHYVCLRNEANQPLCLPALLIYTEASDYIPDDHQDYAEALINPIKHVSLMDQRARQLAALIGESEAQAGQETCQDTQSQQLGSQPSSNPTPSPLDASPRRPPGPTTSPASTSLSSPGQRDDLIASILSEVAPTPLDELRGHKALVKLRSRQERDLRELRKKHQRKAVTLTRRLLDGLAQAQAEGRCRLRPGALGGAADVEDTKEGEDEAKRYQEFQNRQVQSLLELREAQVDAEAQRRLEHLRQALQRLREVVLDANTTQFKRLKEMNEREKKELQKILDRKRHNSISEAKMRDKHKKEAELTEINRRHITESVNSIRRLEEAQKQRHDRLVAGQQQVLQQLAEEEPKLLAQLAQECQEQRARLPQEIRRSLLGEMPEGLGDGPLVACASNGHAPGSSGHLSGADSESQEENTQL
# Tn6 DDE FP: DD(E)-Tn6 binding inhibition, primary FP screen. P02675. Fibrin DD(E) TRITC-Tn6 fluorescence polarization displacement. inhibition, % at 8.3 µM. 370,000 tested, 0.21% active. AID 720509;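 active = inhibition above a per-campaign cutoff: mean of compounds within control limits plus 3 SD, cut at about 15% in these data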;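 also: 0% = median of all compound wells on the plate and 100% = blocking peptide control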
# PLCgamma1 ctr: inhibits human PLC-gamma1 in PLC-beta3 counter-screen; shares compounds with PLCg1 inh; purified PLC-gamma1, fluorogenic substrate, fluorescence; inhibition, % at 12.3 µM; 3,300 tested, 3.1% active; AID 743258
# PLCbeta3 conf: human PLC-beta3 inhibition, confirmation; shares compounds with PLCg1 inh; purified PLC-beta3, fluorogenic substrate fluorescence; inhibition, % at 12.3 µM; 3,300 tested, 1% active; AID 743261; in the data active = inhibition above about 11%
# Numbers without * were called inactive; . = not tested or not shown. Rule as the data show it, unless noted: active = inhibition above about 9.5%; inactive = the rest.
SMILES,DDE Tn7 FP inh,DNA FID counter,PLCg1 inh,PLCb3 inh,Tn6 DDE FP,PLCgamma1 ctr,PLCbeta3 conf
O=C(Cc1cn2ccsc2n1)Nc1ccccc1Oc1ccccc1,7,-13,1,0,14,.,.
CC(C)(C)n1nnnc1C(c1ccccc1)N1CCN(C(=O)C2CCCO2)CC1 (configuration not stated),-3,.,9.9*,4,-1,-6,2
O=C(O)c1cc([N+](=O)[O-])ccc1Nc1ccccc1,8,-7,-43,-52,-7,.,.
COCCn1c(SCC(=O)OC(C)C)nnc1-c1ccccc1,1,-3,12*,8,-7,-3,0
CCN(CC)S(=O)(=O)c1ccc(NC2c3ccccc3C(=O)N2c2ccc(C)cn2)cc1 (configuration not stated),3,2,-2,-3,0,.,.
CCSc1nnc(NC(=O)NC(C)(C(F)(F)F)C(F)(F)F)s1,4,-13,3,0,0,.,.
CCN1CCN(S(=O)(=O)c2ccc(Cl)c(C(=O)N(CC(C)C)C3CCS(=O)(=O)C3)c2)CC1 (configuration not stated),2,.,4,-4,5,.,.
Cc1cccc(-c2nn(-c3ccccc3)cc2C(=O)Nc2cccc(S(=O)(=O)NC3=NCCC3)c2)c1,-12,.,11*,2,-7,-6,-3
CCN(CC)c1ccc(NC(=O)CSc2nc3ccccc3c(=O)n2-c2ccc(C)cc2)cc1,0,.,12*,9,4,-7,-4
Cc1nn(Cc2ccccc2)c(C)c1/C=N/NC(=O)CNc1cccc(C(F)(F)F)c1,-5,-14,9.6*,0,-1,-11,-5
CC(=O)c1cc(-c2ccccc2)n(CC(=O)N2CCCC2)c1C,-4,-11,-2,-1,-2,.,.
O=C(NCC1(O)CCCCC1)C1CCC(=O)N(CCc2ccccc2)C1 (configuration not stated),3,-16,3,-2,7,.,.
CC(C)(C)C(=O)Cn1ncc(Cl)c(Cl)c1=O,-4,1,0,3,-4,.,.
Cc1ccc(C)c(OCC(O)CN2CCC(C)CC2)c1C (configuration not stated),0,2,11*,2,-5,-4,-5
COc1ccc(CNC(=O)COC(=O)CCc2nc3ccccc3c(=O)[nH]2)cc1,8,-2,0,-7,-6,.,.
COc1ccc2nc(Nc3nc(CSc4nc5ccccc5[nH]4)cc(=O)[nH]3)nc(C)c2c1,-14,-5,0,4,4,.,.
CCOc1ccccc1C(=O)Nc1ccsc1C(=O)OC,-1,-12,-3,0,2,.,.
Cc1ccc(C(C(=O)NCc2ccco2)N(CCc2ccccc2)C(=O)Cn2nnc3ccccc32)o1 (configuration not stated),6,-23,4,11*,-3,-4,-3
O=C(Cc1cccs1)Nc1ccc(F)c(S(=O)(=O)N2CCOCC2)c1,-10,.,9.9*,1,4,-5,-1
CCNc1nc(NCC)n2c(SCC(=O)Nc3ccccc3)nnc2n1,1,-14,2,-2,-7,.,.
O=[N+]([O-])c1ccc(CSc2nc3ncc(Br)cc3[nH]2)cc1,-5,2,11*,0,-2,-3,0
CCC1Sc2ccccc2N(CC(=O)NCCC(C)C)C1=O (configuration not stated),-6,-15,13*,3,1,-7,-2
COc1ccc(CNC(=O)C2CCC(CNS(=O)(=O)c3ccc(C)cc3)CC2)cc1 (configuration not stated),-5,-40,10*,2,0,-5,-2
COc1cc(NC(=O)C2CCCCC2)c2ncccc2c1,0,-15,2,3,-1,.,.
CC1CCCCN1C(=O)c1cc(S(=O)(=O)N2CCOCC2)ccc1Cl (configuration not stated),2,.,2,-8,1,.,.
SMILES,DDE Tn7 FP inh,DNA FID counter,PLCg1 inh,PLCb3 inh,Tn6 DDE FP,PLCgamma1 ctr,PLCbeta3 conf
O=C(O)CCCC(=O)Nc1ccc(C(=O)N2CCCCC2)cc1,-6,-2,0,3,2,.,.
CN(Cc1ccccc1)C(=O)COC(=O)COc1ccc(C#N)cc1,-7,-26,9.8*,0,-9,-4,1
CCOC(=O)CSC1=C(C#N)C(c2ccccc2F)C(C(C)=O)=C(C)N1 (configuration not stated),11,-19,-11,-12,-2,.,.
FC(F)(F)c1ccc(N/N=C/c2cccnc2)nc1,4,-4,0,-7,5,.,.
COc1cc(S(=O)(=O)NC2CCCCC2C)ccc1Cl (configuration not stated),1,-11,0,3,8,.,.
O=C(COc1ccc(S(=O)(=O)NC2CCCC2)cc1)NCC1CCCO1 (configuration not stated),-3,-1,0,3,-6,.,.
COc1ccc(C(=O)NC(=S)Nc2ccc(NC(=O)c3ccco3)cc2)cc1[N+](=O)[O-],-1,2,2,3,0,.,.
O=C(CNC(=O)OCc1ccccc1)NC1CCCCCCC1,-5,-18,10*,7,1,-1,2
O=C(CS(=O)c1cccc(Cl)c1)Nc1ccccc1Cl (configuration not stated),4,-7,11*,4,-8,11*,1
O=C(COC(=O)C1CCN(S(=O)(=O)c2ccc3c(c2)OCCO3)CC1)NC1CCCCC1,-2,.,0,0,-5,.,.
O=S(=O)(NC1CCCC1)c1ccccc1Br,-6,.,9,16*,2,-1,0
CCOC(=O)c1c(C)n(-c2ccc(C)cc2)c2c(CC(C)=O)c(Br)c(OC)c(O)c12,-8,2,10*,7,-4,-5,-3
COc1ccc(Cc2nnc(SCC(=O)Nc3ccc(C)cc3)n(N)c2=O)cc1,-3,.,10*,-4,-2,-8,-3
O=C1CC(c2ccccc2)Sc2ccccc2N1 (configuration not stated),-4,-3,10*,0,-1,-8,-5
S=C(Nc1ccccc1)c1ccccn1,-3,2,11*,12*,-2,-4,0
Cc1ccc(S(=O)(=O)N2CCC(C(=O)NNC(=O)c3ccncc3)CC2)cc1,0,-2,9,12*,5,-6,-4
COc1ccc(Br)cc1/C=N/n1c(COc2ccccc2)n[nH]c1=S,-7,-12,11*,-3,3,-49,-43
CCCCNC(=S)Nc1ccc2nc(N3CCN(CC)CC3)cc(C)c2c1,9,22,-27,-36,4,.,.
CCOC(=O)N1CCC(NC(=O)CCN2C(=O)C3C4C=CC(C4)C3C2=O)CC1 (configuration not stated),-1,-3,10*,5,0,8,2
CCC(NC(=S)NC1CCCCC1)c1ccc(C)cc1 (configuration not stated),.,-31,.,.,.,.,.
